In PMC7771113 (International Journal for Parasitology: Drugs and Drug …, 2020):
Like-named read-outs stand apart in the source and are kept apart here.

Legend:
[1] = tested on: T. gondii ME49 strain (type II) tachyzoites; assay: Effect on tachyzoites of the ME49 strain in NDHF fibroblasts; format: cell-based, Toxoplasma gondii; settings: 1 μM TST, 0.1 μM SAHA, 24 h
[2] = tested on: bradyzoites of the EGS strain; assay: Activity against bradyzoites of the EGS strain in 96 h-infected NDHF fibroblasts; format: cell-based, Toxoplasma gondii; settings: 48 h; for proliferation or viability of bradyzoites: 1 and 5 μM TST, 0.1 μM SAHA
In short: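 Tachyzoites of the EGS strain expressing SAG1mCherry/BAG1sfGFP were grown in NDHF fibroblasts for 96 h, when bradyzoite conversion and spontaneous cyst formation are higher, then treated for 48 h. DMSO was at most 0.1% (v/v). Bradyzoites were imaged by fluorescence microscopy and fluorescence intensity was quantified. Two independent experiments; one-way ANOVA with Bonferroni test.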

[3] = tested on: i. p. (intra peritoneal) macrophages; assay: Cytotoxicity assay in host cells; format: cell-based, mouse; settings: read-out: Macrophages CC50; 48h
[4] = Cytotoxicity assay in host cells; format: cell-based, Human; settings: human, NDHF fibroblasts; for CC50 at 48 h: NDHF CC50, 48h
[5] = Cytotoxicity assay in host cells; format: cell-based; settings: mouse, primary microglial cultures (mixed astrocytes/microglia)
[6] = tested on: histone H4 (lys16) acetylation in T. gondii; assay: Western blot of histone H4 acetylation in treated tachyzoites; format: cell-based, Toxoplasma gondii; settings: 0,2 μM SAHA, 1 μM TST, 48 h
In short: (§1)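 Infected NDHF fibroblasts were treated for 48 h. Tachyzoites were released by 30G needle passage, pelleted at 2000 rcf for 10 min and filter-purified; 10^6 parasites were cryolysed with protease inhibitors. Primary antibodies, 1 h: H3 and acetyl-H3 Lys9/14 each 1:1000; H4 1:3000, acetyl-H4 Lys16 1:1000; α-tubulin 1:1000, acetylated α-tubulin 1:2000. Detection by HRP secondaries and ECL. Bands from three experiments were normalised to GAPDH, and acetylated/total ratios were computed.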

[7] = tested on: histone H3 (Lys 9/14) acetylation in T. gondii; assay: Western blot of histone H3 acetylation in treated tachyzoites; format: cell-based, Toxoplasma gondii; settings: 0,2 μM SAHA, 1 μM TST, 48 h
In short: as §1

[8] = tested on: T. gondii RH-ACP-YFP tachyzoite mitochondria; assay: MitoTracker fluorescence analysis of parasite mitochondria; format: cell-based, Toxoplasma gondii; settings: 1 μM TST, 0.1 μM SAHA, 24 h
In short: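 NDHF fibroblasts infected with RH-ACP-YFP tachyzoites were treated for 24 h, then incubated with 50 nM MitoTracker Red CMXRos for 45 min. Mitochondrial membrane potential and partitioning were assessed by confocal and SR-SIM imaging. Two independent experiments.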

T. gondii RH tachyzoites = assay: Fluorescence microscopy of cell division and apicoplast; format: cell-based, Toxoplasma gondii; settings: 1 μM TST, 0.1 μM SAHA, 24 h; for effect on apicoplast: ACP-YFP tachyzoites
In short: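 NDHF fibroblasts were infected with RH-ACP-YFP tachyzoites and treated for 24 h, then fixed 40 min in 4% formaldehyde/PBS and permeabilised 15 min in 0.5% Triton X-100. Staining used anti-SAG1 and rabbit anti-centrin1 (1:1000), Alexa secondaries (1:800) and Hoechst (0.5 μg/mL). Daughter budding was also examined in RH-infected cells with anti-IMC1 (1:1000). Imaging by confocal and SR-SIM; two independent experiments.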

[9] = tested on: H4 acetylation in T. gondii; settings: ref Bougdour et al., 2009; cited from earlier work
T. gondii = settings: cited from earlier work
[10] = tested on: T. gondii RH strain (type I) tachyzoites; assay: Antiproliferative assay, tachyzoites of RH strain in LLC-MK2 cells; format: cell-based; settings: Toxoplasma gondii
[11] = tested on: T. gondii EGS strain (atypical, I/III); assay: Antiproliferative assay, tachyzoites of EGS strain; format: cell-based; settings: Toxoplasma gondii, 48 h, read-out: T. gondii EGS IC50
NDHF fibroblasts = assay: Cytotoxicity assay in host cells; format: cell-based, Human
T. gondii α-tubulin = assay: Western blot of α-tubulin and acetylated α-tubulin in treated tachyzoites; format: cell-based, Toxoplasma gondii; settings: 1 μM TST, 0.1 μM SAHA, 48 h
In short: as §1

| Compound | tachyzoite proliferation, ME49 strain [1] | proliferation or viability of bradyzoites [2] | CC50 [3] [µM] | CC50 at 48 h [4] [µM] | CC50 at 48 h [5] [µM] | acetylation levels of H4 (lys16), rH4ac/rH4 [6] | acetylation levels of H3 (Lys 9/14), rH3ac/rH3 [7] | effect on parasite mitochondria (Mitotracker) [8] | effect on cell division / daughter cell budding (T. gondii RH tachyzoites) | effect on apicoplast (T. gondii RH tachyzoites) | other results |
| --- | --- | --- | --- | --- | --- | --- | --- | --- | --- | --- | --- |
| O=C(CCCCCCC(=O)Nc1ccccc1)NO [SAHA, Suberoylanilide Hydroxamic Acid] | inhibit tachyzoite proliferation significantly | inhibited significantly | 4.61 | > 20 | > 20 | modest increase | modest increase | mitochondrion fragmentation | masses of damaged parasites showing several centrosomes | apicoplast fragmentation | amount of bradyzoites in the culture ([2]; 0.2 μM SAHA): maintained the same amount of bradyzoites in the culture as in the control |
| FR235222 |  |  |  |  |  |  |  |  |  |  | H4 acetylation [9]: increased H4 acetylation |
| COc1cccc(CC(=O)Nc2ccc(C(=O)NO)cc2)c1 [N-hydroxy-4-[2-(3-methoxyphenyl)acetamido]benzamid] |  |  |  |  |  |  |  |  |  |  | IC50 (T. gondii; RH strain, ref Loeuillet et al., 2018): 0.35 µM |
| CN1CCc2c(c3ccccc3n2Cc2ccc(C(=O)NO)cc2)C1 [TST, Tubastatin A] | inhibit tachyzoite proliferation significantly | inhibited significantly | 13.5 | > 20 | > 20 | significant increase | decrease below the levels of the untreated cells | reduction of the labeling intensity of mitochondria | formation of a rounded mass of parasites | Alteration at the apicoplast partition | IC90 ([10]; LLC-MK2): 5 µM; IC50 ([10]; LLC-MK2, 24 h): 0.019 ± 0.001 µM; IC50 ([10]; LLC-MK2, 48 h, read-out: T. gondii RH IC50): 0.52 µM; IC50 [11]: 0.29 µM; CC50 at 120 h ([4]; CC50, NDHF fibroblasts, treatment for 120 h with higher concentrations (20–80 μM)): 29.9 µM; CC50 times higher than the IC50 obtained for T. gondii (NDHF fibroblasts; CC50 in NDHF after 120 h): 57 times; selective index (NDHF fibroblasts; in different types of mammalian cells after 48 h of treatment): at least 20; tubulin acetylation levels, ratio rTubac/rTub (T. gondii α-tubulin): no change |
| CCc1nc(N)nc(N)c1-c1ccc(Cl)cc1 [pyrimethamine] |  |  |  |  |  |  |  |  |  |  | IC50 (T. gondii; read-out: IC50 against T. gondii, ref Dubar et al., 2011, Martins-Duarte, 2006): 0.12 µM |
